# Test results reported in ChEMBL document CHEMBL1126019, “Synthesis, stability, and biological evaluation of water-soluble prodrugs of a new echinocandin lipopeptide. Discovery of a potential clinical agent for the treatment of systemic candidiasis and Pneumocystis carinii pneumonia (PCP)” (J Med Chem, 1992).
# Numbered stars: 1 amine (or outer) side, 2 acyl side, 3 side chain; on linkers, the order of the positions; unused ones are H or OH. Bridge positions count the residues as written; N and C are the ends. Square brackets hold non-standard residues; d marks the D form. Peptide text beside a SMILES is read from it. * marks the point of attachment. Orn(4R-OH,5R-OH) = O=C([C@H](C[C@@H](O)[C@@H](O)N[*:3])N[*:1])[*:2]; hTyr(3S-OH,4S-OH) = N[C@H](C(=O)O)[C@H](O)[C@@H](O)c1ccc(O)cc1; Pro(3S-OH,4S-Me) = C[C@H]1CN[C@H](C(=O)O)[C@H]1O; Benzoyl(4-octyloxy) = CCCCCCCCOc1ccc(C(=O)*)cc1; Hyp = O=C(O)[C@@H]1C[C@@H](O)CN1
# Experiments:
# Fungi [1] = assay: (§1) Minimum fungicidal concentration against Candida albicans MY 1028; format: functional, organism-based
# How it was run: (§2)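 Clinical isolates in yeast nitrogen base with 1% dextrose, inoculated with about 5×10^3 CFU per well. Drug was tested by 2-fold serial dilution from 128 to 0.06 µg/mL, with growth for 24 h at 35 °C. 1.5-µL aliquots were then spotted onto Sabouraud dextrose agar and incubated at 35 °C for 24 h. MFC was the lowest concentration giving fewer than five colonies per spot. Duplicate determinations.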
# Fungi [2] = assay: (§3) Minimum fungicidal concentration against Candida tropicalis MY 1012; format: functional, organism-based; how it was run: as §2
# Fungi [3] = assay: Minimum fungicidal concentration against Candida pseudotropicalis MY 1100; format: functional, organism-based
# How it was run: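 Clinical isolates were inoculated at about 5×10^3 CFU into yeast nitrogen base with 1% dextrose, with drug in 2-fold dilutions from 128 to 0.06 µg/mL, and grown 24 h at 35 °C. Then 1.5 µL aliquots were spotted on Sabouraud dextrose agar and held 24 h at 35 °C. MFC is the lowest concentration giving fewer than five colonies per spot, from duplicate determinations.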
# Homo sapiens = organism: Homo sapiens; assay: Hemolytic potential was determined as the minimum lytic concentration against human red blood cells; format: functional, cell-based
# How it was run: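 Compounds were serially diluted in water containing 10% DMSO and added to whole human blood, then incubated 2 h at 37 °C. Red cell lysis was scored visually, and the lowest lytic concentration was recorded.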
# [4] = Inhibitory activity against glucan synthesis; format: functional
# Fungi [5] = assay: (§4) Minimum fungicidal concentration against Candida albicans MY 1055; format: functional, organism-based; how it was run: as §2
# Candida albicans [6] = assay: as §1; format: functional, organism-based; how it was run: as §2
# Candida parapsilosis = assay: (§5) Minimum fungicidal concentration against Candida parapsilosis MY 1010; format: functional, organism-based; how it was run: as §2
# Candida tropicalis = assay: as §3; format: functional, organism-based; how it was run: as §2
# Mus musculus = organism: Mus musculus; assay: Minimum effect dose required to reduce the number of colony forming units in per gram kidney of mice after being challenged, by tail vein injection, with 5 X l0e4 cells of Candida albicans (MY 1055); format: functional
# How it was run: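 DBA/2 mice (5 per dose level) were infected intravenously and dosed ip with vehicle sham or 1.5, 3.0 or 6.0 mg/kg twice daily for 4 days. On day 7 post-infection, kidneys were cultured on SDA (35 °C, 24 h) and CFU/g counted. MED99 is the dose giving ≥99% CFU/g reduction versus vehicle sham.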
# Rattus norvegicus = organism: Rattus norvegicus; assay: Minimum effect dose required to reduce the number of alveolor cyst load in rat Pneumocystis carinii pneumonia assay; format: functional
# How it was run: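 Immunosuppressed Sprague-Dawley rats with confirmed infection (5 per dose level) were dosed subcutaneously, 0.15 and 0.60 mg/kg twice daily for 4 days. On day 5, lungs were homogenized and cysts counted microscopically in a known amount of homogenate. MED90 is the dose giving ≥90% cyst reduction versus vehicle sham controls.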
# Candida albicans [7] = assay: as §4; format: functional, organism-based; how it was run: as §2
# Fungi [8] = assay: as §5; format: functional, organism-based; how it was run: as §2
Compound,Concentration (Fungi [1]),Concentration (Fungi [2]),Concentration (Fungi [3]),Concentration (Homo sapiens),IC50 [4],Concentration (Fungi [5]),Concentration (Candida albicans [6]),Concentration (Candida parapsilosis),Concentration (Candida tropicalis),MED99 (Mus musculus),MED90 (Rattus norvegicus),Concentration (Candida albicans [7]),Concentration (Fungi [8])
CCC(C)CC(C)CCCCCCCCC(=O)N[C@H]1C[C@@H](O)[C@@H](O)NC(=O)[C@@H]2[C@@H](O)CCN2C(=O)[C@H]([C@@H](O)CC(N)=O)NC(=O)[C@H]([C@H](O)[C@@H](O)c2ccc(OC(=O)NCC(=O)O)cc2)NC(=O)[C@@H]2C[C@@H](O)CN2C(=O)[C@H]([C@H](C)O)NC1=O (stereo not given in full),4 µg/mL,8 µg/mL,32 µg/mL,> 400 µg/mL,> 10000 nM,4 µg/mL,,,,,,,
CCC(C)CC(C)CCCCCCCCC(=O)N[C@H]1C[C@@H](O)[C@@H](O)NC(=O)[C@@H]2[C@@H](O)CCN2C(=O)[C@H]([C@@H](O)CC(N)=O)NC(=O)[C@H]([C@H](O)[C@@H](O)c2ccc(OC(=O)NCCN(C)C)cc2)NC(=O)[C@@H]2C[C@@H](O)CN2C(=O)[C@H]([C@H](C)O)NC1=O (stereo not given in full),1 µg/mL,1 µg/mL,64 µg/mL,25 µg/mL,1000 nM,1 µg/mL,,,,,,,
"CCCCCCCCOc1ccc(C(=O)N[C@H]2C[C@@H](O)[C@@H](O)NC(=O)[C@@H]3[C@@H](O)[C@@H](C)CN3C(=O)[C@H]([C@@H](C)O)NC(=O)[C@H]([C@H](O)[C@@H](O)c3ccc(O)cc3)NC(=O)[C@@H]3C[C@@H](O)CN3C(=O)[C@H]([C@@H](C)O)NC2=O)cc1 [CILOFUNGIN] ({Benzoyl(4-octyloxy)}-[Orn(4R-OH,5R-OH)]T[Hyp][hTyr(3S-OH,4S-OH)]T[Pro(3S-OH,4S-Me)]; lactam 1-C)",,,,> 400 µg/mL,1000 nM,,0.5 µg/mL,16 µg/mL,0.25 µg/mL,3 mg/kg,> 2.5 mg/kg,0.5 µg/mL,
CCC(C)CC(C)CCCCCCCCC(=O)N[C@H]1C[C@@H](O)[C@@H](O)NC(=O)[C@@H]2[C@@H](O)CCN2C(=O)[C@H]([C@@H](O)CC(N)=O)NC(=O)[C@H]([C@H](O)[C@@H](O)c2ccc(OC(=O)NCCC(=O)O)cc2)NC(=O)[C@@H]2C[C@@H](O)CN2C(=O)[C@H]([C@H](C)O)NC1=O (stereo not given in full),128 µg/mL,128 µg/mL,,> 400 µg/mL,> 10000 nM,128 µg/mL,,,,,,,> 128 µg/mL
CCC(C)CC(C)CCCCCCCCC(=O)N[C@H]1C[C@@H](O)[C@@H](O)NC(=O)[C@@H]2[C@@H](O)CCN2C(=O)[C@H]([C@@H](O)CC(N)=O)NC(=O)[C@H]([C@H](O)[C@@H](O)c2ccc(OC(=O)CCN)cc2)NC(=O)[C@@H]2C[C@@H](O)CN2C(=O)[C@H]([C@@H](C)O)NC1=O.Cl (stereo not given in full),,,,,,,,,,6 mg/kg,0.15 mg/kg,,
CCC(C)CC(C)CCCCCCCCC(=O)N[C@H]1C[C@@H](O)[C@@H](O)NC(=O)[C@@H]2[C@@H](O)CCN2C(=O)[C@H]([C@@H](O)CC(N)=O)NC(=O)[C@H]([C@H](O)[C@@H](O)c2ccc(OC(=O)OCCN(C)C)cc2)NC(=O)[C@@H]2C[C@@H](O)CN2C(=O)[C@H]([C@H](C)O)NC1=O (stereo not given in full),0.125 µg/mL,0.125 µg/mL,1 µg/mL,50 µg/mL,100 nM,0.25 µg/mL,,,,,,,2 µg/mL
CCC(C)CC(C)CCCCCCCCC(=O)N[C@H]1C[C@@H](O)[C@@H](O)NC(=O)[C@@H]2[C@@H](O)CCN2C(=O)[C@H]([C@@H](O)CC(N)=O)NC(=O)[C@H]([C@H](O)[C@@H](O)c2ccc(OC(=O)CN)cc2)NC(=O)[C@@H]2C[C@@H](O)CN2C(=O)[C@H]([C@@H](C)O)NC1=O.Cl (stereo not given in full),,,,,,,,,,3 mg/kg,0.6 mg/kg,,
CCC(C)CC(C)CCCCCCCCC(=O)N[C@H]1C[C@@H](O)[C@@H](O)NC(=O)[C@@H]2[C@@H](O)CCN2C(=O)[C@H]([C@@H](O)CC(N)=O)NC(=O)[C@H]([C@H](O)[C@@H](O)c2ccc(OC(=O)CCCC(=O)O)cc2)NC(=O)[C@@H]2C[C@@H](O)CN2C(=O)[C@H]([C@@H](C)O)NC1=O (stereo not given in full),,,,,,,,,,6 mg/kg,0.6 mg/kg,,
CCC(C)CC(C)CCCCCCCCC(=O)N[C@H]1C[C@@H](O)[C@@H](O)NC(=O)[C@@H]2[C@@H](O)CCN2C(=O)[C@H]([C@@H](O)CC(N)=O)NC(=O)[C@H]([C@H](O)[C@@H](O)c2ccc(OC(=O)N(C)CC(=O)O)cc2)NC(=O)[C@@H]2C[C@@H](O)CN2C(=O)[C@H]([C@H](C)O)NC1=O (stereo not given in full),2 µg/mL,1 µg/mL,8 µg/mL,25 µg/mL,> 1000 nM,2 µg/mL,,,,,,,
